The values below come from ChEMBL document CHEMBL1156310, “Stepwise synthesis of oligonucleotide-peptide conjugates containing guanidinium and lipophilic groups in their 3'-termini” (Bioorg Med Chem Lett, 2010).

Series [1] relates to SH-SY5Y. Kind of series: Antisense activity in human SH-SY5Y cells assessed as inhibition of luciferase gene expression at 60 nM after 22 hrs by luminometry in the presence of lipofectamine 2000. The series is classed as functional. In outline:
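SH-SY5Y cells cotransfected via Lipofectamine 2000 with Renilla (target) and firefly (internal control) luciferase plasmids plus phosphorothioate ASO derivatives at 60 nM, targeting Renilla mRNA site 21-38; scrambled sequences as controls. Read-out: Renilla luciferase inhibition normalized to firefly.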

For series [2], the system named is SH-SY5Y. Kind of series: Cellular uptake in human SH-SY5Y cells at 300 nM after 22 hrs by dual leucifearse reporter assay. Type of series: ADME, cell-based. Conditions: 0.3 µM. Put shortly: (§1)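 Dual-luciferase plasmids (Renilla target, firefly internal control) transfected into SH-SY5Y; after 3 h, medium replaced with fresh medium containing ASO-peptide conjugates (150, 200, 300 nM) without Lipofectamine 2000. Luciferase activities measured 22 h after transfection; knockdown expressed as inhibition of Renilla expression. Phosphorothioate ASO targets Renilla mRNA 21-38 site.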

The subject of series [3] is SH-SY5Y. Kind of series: Antisense activity in human SH-SY5Y cells assessed as inhibition of luciferase gene expression at 300 nM after 22 hrs by luminometry. Type of series: functional. Details: scale not given: the % may be the effect or the level left. Put shortly:
as §1

The structures appear in SMILES notation.

Consider `Cc1cn([C@H]2C[C@H](OP(O)(=S)OC[C@H]3O[C@@H](n4cc(C)c(=O)[nH]c4=O)C[C@@H]3OP(O)(=S)OC[C@H]3O[C@@H](n4cnc5c(=O)[nH]c(N)nc54)[C@H](O)[C@@H]3OP(O)(=S)OC[C@H]3O[C@@H](n4cc(C)c(=O)[nH]c4=O)C[C@@H]3OP(O)(=S)OC[C@H]3O[C@@H](n4cc(C)c(=O)[nH]c4=O)C[C@@H]3OP(O)(=S)OC[C@H]3O[C@@H](n4cc(C)c(=O)[nH]c4=O)C[C@@H]3OP(O)(=S)OC[C@H]3O[C@@H](n4ccc(N)nc4=O)[C@H](O)[C@@H]3OP(O)(=S)OC[C@H]3O[C@@H](n4ccc(N)nc4=O)[C@H](O)[C@@H]3OP(O)(=S)OC[C@H]3O[C@@H](n4cc(C)c(=O)[nH]c4=O)C[C@@H]3OP(O)(=S)OC[C@H]3O[C@@H](n4cc(C)c(=O)[nH]c4=O)C[C@@H]3OP(O)(=S)OC[C@H]3O[C@@H](n4cc(C)c(=O)[nH]c4=O)C[C@@H]3OP(O)(=S)OC[C@H]3O[C@@H](n4cnc5c(=O)[nH]c(N)nc54)[C@H](O)[C@@H]3OP(O)(=S)OC[C@H]3O[C@@H](n4ccc(N)nc4=O)[C@H](O)[C@@H]3O)[C@@H](COP(O)(=S)O[C@H]3[C@@H](O)[C@H](n4ccc(N)nc4=O)O[C@@H]3COP(O)(=S)O[C@H]3C[C@H](n4cc(C)c(=O)[nH]c4=O)O[C@@H]3COP(O)(=S)O[C@H]3[C@@H](O)[C@H](n4cnc5c(=O)[nH]c(N)nc54)O[C@@H]3COP(O)(=S)O[C@H]3[C@@H](O)[C@H](n4cnc5c(=O)[nH]c(N)nc54)O[C@@H]3COP(O)(=S)O[C@H]3[C@@H](O)[C@H](n4cnc5c(N)ncnc54)O[C@@H]3COP(O)(=S)OCCCC(=O)N[C@H](CCCCN)C(=O)N[C@@H](CCCCN)C(=O)NCCCCCCO)O2)c(=O)[nH]c1=O` (some centres undefined), for which the inhibition at 0.06 µM in the series with SH-SY5Y [1] was determined as 61%. This compound displayed a Drug uptake in the series with SH-SY5Y [2] of 11%.

`Cc1cn([C@H]2C[C@H](OP(O)(=S)OC[C@H]3O[C@@H](n4cc(C)c(=O)[nH]c4=O)C[C@@H]3OP(O)(=S)OC[C@H]3O[C@@H](n4cnc5c(=O)[nH]c(N)nc54)[C@H](O)[C@@H]3OP(O)(=S)OC[C@H]3O[C@@H](n4cc(C)c(=O)[nH]c4=O)C[C@@H]3OP(O)(=S)OC[C@H]3O[C@@H](n4cc(C)c(=O)[nH]c4=O)C[C@@H]3OP(O)(=S)OC[C@H]3O[C@@H](n4cc(C)c(=O)[nH]c4=O)C[C@@H]3OP(O)(=S)OC[C@H]3O[C@@H](n4ccc(N)nc4=O)[C@H](O)[C@@H]3OP(O)(=S)OC[C@H]3O[C@@H](n4ccc(N)nc4=O)[C@H](O)[C@@H]3OP(O)(=S)OC[C@H]3O[C@@H](n4cc(C)c(=O)[nH]c4=O)C[C@@H]3OP(O)(=S)OC[C@H]3O[C@@H](n4cc(C)c(=O)[nH]c4=O)C[C@@H]3OP(O)(=S)OC[C@H]3O[C@@H](n4cc(C)c(=O)[nH]c4=O)C[C@@H]3OP(O)(=S)OC[C@H]3O[C@@H](n4cnc5c(=O)[nH]c(N)nc54)[C@H](O)[C@@H]3OP(O)(=S)OC[C@H]3O[C@@H](n4ccc(N)nc4=O)[C@H](O)[C@@H]3O)[C@@H](COP(O)(=S)O[C@H]3[C@@H](O)[C@H](n4ccc(N)nc4=O)O[C@@H]3COP(O)(=S)O[C@H]3C[C@H](n4cc(C)c(=O)[nH]c4=O)O[C@@H]3COP(O)(=S)O[C@H]3[C@@H](O)[C@H](n4cnc5c(=O)[nH]c(N)nc54)O[C@@H]3COP(O)(=S)O[C@H]3[C@@H](O)[C@H](n4cnc5c(=O)[nH]c(N)nc54)O[C@@H]3COP(O)(=S)O[C@H]3[C@@H](O)[C@H](n4cnc5c(N)ncnc54)O[C@@H]3COP(O)(=S)OCCCC(=O)N[C@H](CCCCN)C(=O)N[C@@H](CCCCN)C(=O)N[C@H](CCCCN)C(=O)N[C@@H](CCCCN)C(=O)N[C@H](CCCCN)C(=O)N[C@@H](CCCCN)C(=O)N[C@H](CCCCN)C(=O)N[C@@H](CCCCN)C(=O)NCCCCCCO)O2)c(=O)[nH]c1=O` (some centres undefined): in the series with SH-SY5Y [1], the inhibition at 0.06 µM is 65%. In addition, the Drug uptake with SH-SY5Y [2] worked out at 11%.

Take `Cc1cn([C@H]2C[C@H](OP(O)(=S)OC[C@H]3O[C@@H](n4cc(C)c(=O)[nH]c4=O)C[C@@H]3OP(O)(=S)OC[C@H]3O[C@@H](n4cnc5c(=O)[nH]c(N)nc54)[C@H](O)[C@@H]3OP(O)(=S)OC[C@H]3O[C@@H](n4cc(C)c(=O)[nH]c4=O)C[C@@H]3OP(O)(=S)OC[C@H]3O[C@@H](n4cc(C)c(=O)[nH]c4=O)C[C@@H]3OP(O)(=S)OC[C@H]3O[C@@H](n4cc(C)c(=O)[nH]c4=O)C[C@@H]3OP(O)(=S)OC[C@H]3O[C@@H](n4ccc(N)nc4=O)[C@H](O)[C@@H]3OP(O)(=S)OC[C@H]3O[C@@H](n4ccc(N)nc4=O)[C@H](O)[C@@H]3OP(O)(=S)OC[C@H]3O[C@@H](n4cc(C)c(=O)[nH]c4=O)C[C@@H]3OP(O)(=S)OC[C@H]3O[C@@H](n4cc(C)c(=O)[nH]c4=O)C[C@@H]3OP(O)(=S)OC[C@H]3O[C@@H](n4cc(C)c(=O)[nH]c4=O)C[C@@H]3OP(O)(=S)OC[C@H]3O[C@@H](n4cnc5c(=O)[nH]c(N)nc54)[C@H](O)[C@@H]3OP(O)(=S)OC[C@H]3O[C@@H](n4ccc(N)nc4=O)[C@H](O)[C@@H]3O)[C@@H](COP(O)(=S)O[C@H]3[C@@H](O)[C@H](n4ccc(N)nc4=O)O[C@@H]3COP(O)(=S)O[C@H]3C[C@H](n4cc(C)c(=O)[nH]c4=O)O[C@@H]3COP(O)(=S)O[C@H]3[C@@H](O)[C@H](n4cnc5c(=O)[nH]c(N)nc54)O[C@@H]3COP(O)(=S)O[C@H]3[C@@H](O)[C@H](n4cnc5c(=O)[nH]c(N)nc54)O[C@@H]3COP(O)(=S)O[C@H]3[C@@H](O)[C@H](n4cnc5c(N)ncnc54)O[C@@H]3COP(O)(=S)OCCCC(=O)N[C@H](CCCCN)C(=O)N[C@@H](CCCCN)C(=O)N[C@H](CCCCN)C(=O)N[C@@H](CCCCN)C(=O)NCCCCCCO)O2)c(=O)[nH]c1=O` (some centres undefined): in the series on SH-SY5Y [1], the inhibition at 0.06 µM amounted to 57%. Also, the Drug uptake with SH-SY5Y [2] is reported as 15%.

In the case of `Cc1cn([C@H]2C[C@H](OP(O)(=S)OC[C@H]3O[C@@H](n4cc(C)c(=O)[nH]c4=O)C[C@@H]3OP(O)(=S)OC[C@H]3O[C@@H](n4cnc5c(=O)[nH]c(N)nc54)[C@H](O)[C@@H]3OP(O)(=S)OC[C@H]3O[C@@H](n4cc(C)c(=O)[nH]c4=O)C[C@@H]3OP(O)(=S)OC[C@H]3O[C@@H](n4cc(C)c(=O)[nH]c4=O)C[C@@H]3OP(O)(=S)OC[C@H]3O[C@@H](n4cc(C)c(=O)[nH]c4=O)C[C@@H]3OP(O)(=S)OC[C@H]3O[C@@H](n4ccc(N)nc4=O)[C@H](O)[C@@H]3OP(O)(=S)OC[C@H]3O[C@@H](n4ccc(N)nc4=O)[C@H](O)[C@@H]3OP(O)(=S)OC[C@H]3O[C@@H](n4cc(C)c(=O)[nH]c4=O)C[C@@H]3OP(O)(=S)OC[C@H]3O[C@@H](n4cc(C)c(=O)[nH]c4=O)C[C@@H]3OP(O)(=S)OC[C@H]3O[C@@H](n4cc(C)c(=O)[nH]c4=O)C[C@@H]3OP(O)(=S)OC[C@H]3O[C@@H](n4cnc5c(=O)[nH]c(N)nc54)[C@H](O)[C@@H]3OP(O)(=S)OC[C@H]3O[C@@H](n4ccc(N)nc4=O)[C@H](O)[C@@H]3O)[C@@H](COP(O)(=S)O[C@H]3[C@@H](O)[C@H](n4ccc(N)nc4=O)O[C@@H]3COP(O)(=S)O[C@H]3C[C@H](n4cc(C)c(=O)[nH]c4=O)O[C@@H]3COP(O)(=S)O[C@H]3[C@@H](O)[C@H](n4cnc5c(=O)[nH]c(N)nc54)O[C@@H]3COP(O)(=S)O[C@H]3[C@@H](O)[C@H](n4cnc5c(=O)[nH]c(N)nc54)O[C@@H]3COP(O)(=S)O[C@H]3[C@@H](O)[C@H](n4cnc5c(N)ncnc54)O[C@@H]3COP(O)(=S)OCCCC(=O)N[C@H](CCCCNC(=N)N)C(=O)N[C@@H](CCCCNC(N)N)C(=O)N[C@H](CCCCNC(=N)N)C(=O)N[C@@H](CCCCNC(=N)N)C(=O)N[C@H](CCCCNC(=N)N)C(=O)N[C@@H](CCCCNC(=N)N)C(=O)N[C@H](CCCCNC(=N)N)C(=O)N[C@@H](CCCCNC(=N)N)C(=O)NCCCCCCO)O2)c(=O)[nH]c1=O` (some centres undefined), the inhibition at 0.06 µM in the series on SH-SY5Y [1] is 66%. In the series on SH-SY5Y [2], this compound came in with a Drug uptake of 28%. Besides, the Activity with SH-SY5Y [3] is listed as 28%.
